The values below come from ChEMBL document CHEMBL3627681, “Synthesis and biological evaluation of 1,3-diaryl pyrazole derivatives as potential antibacterial and anti-inflammatory agents” (2015).

Molecules are shown by their SMILES. Converted amounts (≈) assume the structure as drawn.

For one assay, the system named is Mus musculus. Description: Antiinflammatory activity in mouse assessed as inhibition of xylene-induced ear edema at 50 mg/kg, ip administered 30 mins before xylene challenge relative to control. It counts as functional. The method in brief:
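Mice received compound freshly dissolved in DMSO, 50 mg/kg ip at 0.05 mL/20 g body weight; vehicle controls got DMSO alone. After 30 min, 20 µL xylene was applied to the right ear. After a further 30 min, 7 mm plugs were cut from treated and untreated ears and edema taken as their weight difference. Result is % edema reduction versus vehicle controls.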

Another assay has as its system Salmonella typhimurium. Kind of assay: Antibacterial activity against Salmonella typhimurium 2421 after 24 hrs by two-fold serial dilution method. Particulars: Salmonella enterica, 2421, 24 h. The format is functional, Salmonella enterica subsp. enterica serovar Typhimurium. The essentials: (§1)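 Broth microdilution in Mueller-Hinton broth over final concentrations of 64–0.5. Bacteria were grown to mid-log phase and diluted 1000-fold, then inoculated at 10⁵ CFU/mL. Compounds were dissolved in DMSO, with final DMSO at most 0.05%. Plates were incubated 24 h at 37 °C and growth read as absorbance at 650 nm. MIC is the concentration giving complete growth inhibition. Three independent runs.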

For assay [1], the system named is Staphylococcus aureus. Kind of assay: Antibacterial activity against Staphylococcus aureus 209 after 24 hrs by two-fold serial dilution method. Particulars: Staphylococcus aureus, 209, 24 h. The format is functional. The essentials: (§2)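 Broth microdilution in Mueller-Hinton broth. Bacteria grown to mid-log phase, diluted 1000-fold, and inoculated at 10⁵ CFU/mL. Test compounds in DMSO, final DMSO not above 0.05%, final concentrations 64-0.5 µg/mL. Incubation 24 h at 37 °C, growth read as absorbance at 650 nm. MIC taken as the lowest concentration giving complete growth inhibition. Run three times.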

Assay [2] has as its system Staphylococcus aureus. Kind of assay: Antibacterial activity against methicillin-resistant Staphylococcus aureus CCARM 3167 after 24 hrs by two-fold serial dilution method. The format is functional. Particulars: CCARM 3167, 24 h. The essentials: as §2
Assay [3] concerns Escherichia coli. Description: Antibacterial activity against Escherichia coli KCTC 1924 after 24 hrs by two-fold serial dilution method. The format is functional. Particulars: KCTC 1924, 24 h. The essentials:
as §1

The test system of assay [4] is Staphylococcus aureus. Kind of assay: Antibacterial activity against methicillin-resistant Staphylococcus aureus CCARM 3506 after 24 hrs by two-fold serial dilution method. It counts as functional. Particulars: CCARM 3506, 24 h. The method in brief:
as §2

The test system of the next assay is Streptococcus mutans. Kind of assay: Antibacterial activity against Streptococcus mutans 3065 after 24 hrs by two-fold serial dilution method. The format is functional. Particulars: Streptococcus mutans, 3065, 24 h. The method in brief: as §1
For assay [5], the system named is Escherichia coli. Kind of assay: Ratio of moxifloxacin MIC to compound MIC for Escherichia coli CCARM 1356 after 24 hrs by two-fold serial dilution method. The format is functional.
In assay [6] the test system is Staphylococcus aureus. Kind of assay: Antibacterial activity against quinolone-resistant Staphylococcus aureus CCARM 3505 after 24 hrs by two-fold serial dilution method. Particulars: CCARM 3505, 24 h. It counts as functional. The method in brief: as §2
For assay [7], the system named is Staphylococcus aureus. Kind of assay: Antibacterial activity against Staphylococcus aureus 503 after 24 hrs by two-fold serial dilution method. It counts as functional. Particulars: Staphylococcus aureus, 503, 24 h. The method in brief:
as §2

Assay [8] relates to Staphylococcus aureus. Description: Antibacterial activity against quinolone-resistant Staphylococcus aureus CCARM 3519 after 24 hrs by two-fold serial dilution method. It counts as functional. Particulars: CCARM 3519, 24 h. The essentials: as §2
Assay [9] relates to Staphylococcus aureus. Description: Antibacterial activity against Staphylococcus aureus RN4220 after 24 hrs by two-fold serial dilution method. It counts as functional. Particulars: RN4220, 24 h. The essentials:
as §2

The test system of assay [10] is Escherichia coli. Description: Antibacterial activity against Escherichia coli CCARM 1356 after 24 hrs by two-fold serial dilution method. It counts as functional. Particulars: CCARM 1356, 24 h. The essentials: as §1
Assay [11] relates to Pseudomonas aeruginosa. Description: Antibacterial activity against Pseudomonas aeruginosa 2004 after 24 hrs by two-fold serial dilution method. The format is functional. Particulars: Pseudomonas aeruginosa, 2004, 24 h. The method in brief: as §1
The next assay deals with Candida albicans. Description: Antifungal activity against Candida albicans 7535 by two-fold serial dilution method. It counts as functional.
Assay [12] has as its system Pseudomonas aeruginosa. Description: Antibacterial activity against Pseudomonas aeruginosa 2742 after 24 hrs by two-fold serial dilution method. It counts as functional. Particulars: Pseudomonas aeruginosa, 2742, 24 h. The method in brief:
as §1

Assay [13] deals with Staphylococcus aureus. Kind of assay: Ratio of gatifloxacin MIC to compound MIC for quinolone-resistant Staphylococcus aureus CCARM 3505 after 24 hrs by two-fold serial dilution method. It counts as functional.
For assay [14], the system named is Staphylococcus aureus. Description: Ratio of gatifloxacin MIC to compound MIC for quinolone-resistant Staphylococcus aureus CCARM 3519 after 24 hrs by two-fold serial dilution method. The format is functional.
Assay [15] has as its system Staphylococcus aureus. Kind of assay: Ratio of moxifloxacin MIC to compound MIC for quinolone-resistant Staphylococcus aureus CCARM 3505 after 24 hrs by two-fold serial dilution method. It counts as functional.

In general, inhibition in vivo refers to the share of the control response that was lost under treatment. One may read the MIC as the smallest concentration in the dilution series that meets the test's criterion for growth inhibition. Higher therefore signals a less susceptible organism. Take `Cc1ccc(-c2nn(-c3ccc([N+](=O)[O-])cc3[N+](=O)[O-])cc2/C=N/NC(=N)N)c(C)c1`: the inhibition in vivo at 50 mg/kg in the assay on Mus musculus stood at 79.6%. In addition, the MIC in the assay on Salmonella typhimurium is 8 µg/mL (≈ 18.9 µM); in the assay on Staphylococcus aureus [1], 4 µg/mL (≈ 9.47 µM); against Staphylococcus aureus [2], 2 µg/mL (≈ 4.73 µM); with Escherichia coli [3] it was 2 µg/mL (≈ 4.73 µM); in the assay with Staphylococcus aureus [4] it was 2 µg/mL (≈ 4.73 µM); against Streptococcus mutans it was 4 µg/mL (≈ 9.47 µM). Also, the MIC is 2 µg/mL (≈ 4.73 µM) with Staphylococcus aureus [6]; 4 µg/mL (≈ 9.47 µM) against Staphylococcus aureus [7]; 4 µg/mL (≈ 9.47 µM) against Staphylococcus aureus [8]; 2 µg/mL (≈ 4.73 µM) against Staphylococcus aureus [9]; 8 µg/mL (≈ 18.9 µM) against Escherichia coli [10]; above 64 µg/mL in the assay with Pseudomonas aeruginosa [11]. Also, the figures for the MIC in the assay on Candida albicans and against Pseudomonas aeruginosa [12] were 2 µg/mL (≈ 4.73 µM) and above 64 µg/mL, respectively. Besides, the Ratio with Escherichia coli [5] worked out at 16.

Consider `COc1cccc(-c2nn(-c3ccc([N+](=O)[O-])cc3[N+](=O)[O-])cc2/C=N/NC(=N)N)c1`, for which the inhibition in vivo at 50 mg/kg in the assay on Mus musculus is 67.3%. Besides, the MIC stood at 8 µg/mL (≈ 18.9 µM) against Salmonella typhimurium; 4 µg/mL (≈ 9.43 µM) with Staphylococcus aureus [1]; 4 µg/mL (≈ 9.43 µM) against Staphylococcus aureus [2]; 4 µg/mL (≈ 9.43 µM) against Escherichia coli [3]; 2 µg/mL (≈ 4.71 µM) in the assay on Staphylococcus aureus [4]; 8 µg/mL (≈ 18.9 µM) with Streptococcus mutans. In addition, the MIC in the assay on Staphylococcus aureus [6] was 4 µg/mL (≈ 9.43 µM); in the assay on Staphylococcus aureus [7], 4 µg/mL (≈ 9.43 µM); in the assay on Staphylococcus aureus [8], 4 µg/mL (≈ 9.43 µM); against Staphylococcus aureus [9], 4 µg/mL (≈ 9.43 µM); in the assay on Escherichia coli [10], 8 µg/mL (≈ 18.9 µM); in the assay with Pseudomonas aeruginosa [11], above 64 µg/mL. Further, the results for the MIC with Candida albicans and in the assay on Pseudomonas aeruginosa [12] were 2 µg/mL (≈ 4.71 µM) and above 64 µg/mL, respectively. The Ratio in the assay with Escherichia coli [5] is given as 16.

For `Cc1ccc(-c2nn(-c3ccccc3)cc2/C=N/NC(=N)N)cc1`, the inhibition in vivo at 50 mg/kg in the assay on Mus musculus amounted to 86.5%. In addition, the MIC with Salmonella typhimurium is 8 µg/mL (≈ 25.1 µM); in the assay on Staphylococcus aureus [1], 4 µg/mL (≈ 12.6 µM); with Staphylococcus aureus [2], 2 µg/mL (≈ 6.28 µM); with Escherichia coli [3], 2 µg/mL (≈ 6.28 µM); against Staphylococcus aureus [4], 2 µg/mL (≈ 6.28 µM); in the assay on Streptococcus mutans it was 8 µg/mL (≈ 25.1 µM). Also, the minimum inhibitory concentration (MIC) against Staphylococcus aureus [6] is 4 µg/mL (≈ 12.6 µM); against Staphylococcus aureus [7], 4 µg/mL (≈ 12.6 µM); against Staphylococcus aureus [8], 4 µg/mL (≈ 12.6 µM); against Staphylococcus aureus [9], 2 µg/mL (≈ 6.28 µM); in the assay on Escherichia coli [10], 8 µg/mL (≈ 25.1 µM); with Pseudomonas aeruginosa [11], 16 µg/mL (≈ 50.3 µM). For the same compound, the MIC came to 2 µg/mL (≈ 6.28 µM) in the assay with Candida albicans and 32 µg/mL (≈ 101 µM) against Pseudomonas aeruginosa [12]. For the same compound, the Ratio in the assay with Escherichia coli [5] is 16.

As to `N=C(N)N/N=C/c1cn(-c2ccc([N+](=O)[O-])cc2[N+](=O)[O-])nc1-c1ccc(Cl)cc1Cl`, the inhibition in vivo at 50 mg/kg in the assay on Mus musculus amounted to 61.9%. The MIC against Salmonella typhimurium was found to be 8 µg/mL (≈ 17.3 µM); against Staphylococcus aureus [1], 2 µg/mL (≈ 4.32 µM); with Staphylococcus aureus [2] it was 2 µg/mL (≈ 4.32 µM); in the assay with Escherichia coli [3], 2 µg/mL (≈ 4.32 µM); with Staphylococcus aureus [4], 2 µg/mL (≈ 4.32 µM); against Streptococcus mutans it was 4 µg/mL (≈ 8.63 µM). In addition, the MIC is 2 µg/mL (≈ 4.32 µM) in the assay on Staphylococcus aureus [6]; 2 µg/mL (≈ 4.32 µM) with Staphylococcus aureus [7]; 2 µg/mL (≈ 4.32 µM) in the assay with Staphylococcus aureus [8]; 2 µg/mL (≈ 4.32 µM) with Staphylococcus aureus [9]; 8 µg/mL (≈ 17.3 µM) against Escherichia coli [10]; above 64 µg/mL against Pseudomonas aeruginosa [11]. In addition, the MIC against Candida albicans is 2 µg/mL (≈ 4.32 µM); against Pseudomonas aeruginosa [12] it was above 64 µg/mL. Besides, the Ratio in the assay with Staphylococcus aureus [13] turned out to be 4; in the assay with Escherichia coli [5] it was 16; in the assay on Staphylococcus aureus [14] it was 2; in the assay with Staphylococcus aureus [15] it was 2.

Turning to `Cc1cccc(-c2nn(-c3ccc([N+](=O)[O-])cc3[N+](=O)[O-])cc2/C=N/NC(=N)N)c1`, the inhibition in vivo at 50 mg/kg in the assay with Mus musculus is 76.9%. For the same compound, the MIC is 8 µg/mL (≈ 19.6 µM) against Salmonella typhimurium; 2 µg/mL (≈ 4.9 µM) in the assay on Staphylococcus aureus [1]; 2 µg/mL (≈ 4.9 µM) against Staphylococcus aureus [2]; 2 µg/mL (≈ 4.9 µM) in the assay with Escherichia coli [3]; 2 µg/mL (≈ 4.9 µM) in the assay on Staphylococcus aureus [4]; 4 µg/mL (≈ 9.79 µM) against Streptococcus mutans. Further, the MIC is 2 µg/mL (≈ 4.9 µM) in the assay with Staphylococcus aureus [6]; 2 µg/mL (≈ 4.9 µM) against Staphylococcus aureus [7]; 4 µg/mL (≈ 9.79 µM) with Staphylococcus aureus [8]; 2 µg/mL (≈ 4.9 µM) against Staphylococcus aureus [9]; 8 µg/mL (≈ 19.6 µM) against Escherichia coli [10]; above 64 µg/mL with Pseudomonas aeruginosa [11]. The MIC against Candida albicans was 2 µg/mL (≈ 4.9 µM); with Pseudomonas aeruginosa [12], above 64 µg/mL. For the same compound, the Ratio in the assay on Escherichia coli [5] is listed as 16.
